Screens deposited in PubChem by several laboratories.
Sampled rows, rich in hits. Any-hit rate of the full collection: about 1.9%.
MT stabilizer: microtubule stabilizers in HeLa cells | HeLa tubulin immunostaining HCS, 24 h; share of cells brighter than vehicle mean+2SD | % tubulin-high responders, % at 10 µM | 0.83% of 200,000 active;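 active = plate Z-score above 3 for both tubulin-high and condensed-nucleus cell shares, with cell loss under 80%, at 10 µM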;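 note: anti alpha tubulin signal scored within the nucleus-defined area of each cell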
ROMK mod: human ROMK K+ channel modulation, primary screen; P48048; B-score at 10 µM; Tet-inducible ROMK, thallium flux fluorescence; actives lie on both sides; AID 1918; 2% of 130,000 active;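 active = signal ratio slope over the read window, or its plate-corrected B-score, at least 3 SD from the plate mean, either direction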;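 note: B-score of the F/F0 ratio slope over 7 to 12 s after thallium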
Target sequence (P48048 whole entry, looked up): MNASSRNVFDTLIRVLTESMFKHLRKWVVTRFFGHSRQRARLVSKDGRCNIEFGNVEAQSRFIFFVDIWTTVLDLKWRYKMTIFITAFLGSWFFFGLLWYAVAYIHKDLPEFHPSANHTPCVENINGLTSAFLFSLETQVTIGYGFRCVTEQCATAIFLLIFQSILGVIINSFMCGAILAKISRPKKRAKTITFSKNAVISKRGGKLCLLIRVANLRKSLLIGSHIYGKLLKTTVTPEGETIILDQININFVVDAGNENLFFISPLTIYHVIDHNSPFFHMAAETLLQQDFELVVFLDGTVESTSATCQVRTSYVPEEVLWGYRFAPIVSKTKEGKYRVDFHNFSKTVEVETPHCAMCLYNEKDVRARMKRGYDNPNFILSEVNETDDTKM
bCat nuc transl: modulators of beta-catenin nuclear translocation; nuclear translocation activity, % at 5 µM; HeLa beta-catenin nuclear translocation, immunofluorescence imaging; AID 1665; 0.3% of 190,000 active;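 active = nuclear translocation activity above 50% at 5 µM, with a well cell count of 50 or more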;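 note: per-cell ratio of nuclear to cytoplasmic median beta-catenin stain intensity; plate controls were DMSO negative control for no effect and GSK-3 inhibitor IX positive control for full effect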
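Test system: human HeLa cells, native beta-catenin. Compound dosing: 5 µM primary single dose, 0.1% DMSO, 0.02–20 µM confirmation series. Incubation: compound exposure 24 h at 37°C. Detection: beta-catenin immunostaining with DAPI counterstain, 20x imaging, 6 fields/well. Read-out basis: Nuclear/cytoplasmic beta-catenin signal ratio, % activation.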
Starred values were filed as active, the others as inactive; . = not tested or not shown.

SMILES	MT stabilizer	ROMK mod	bCat nuc transl
CCCCOC(C)n1cc(F)c(=O)[nH]c1=O (centres undefined)	4.0	0.0644	1.9
O=C(CCCO)N/N=C/c1ccccc1[N+](=O)[O-]	2.6	0.909	1.7
COc1cccc(NC(=O)CSC2=C(C#N)C(c3ccco3)C3=C(CCCC3=O)N2)c1 (centres undefined)	15.0	0.286	-2.1
CCOc1ccc(/C=C2/SC(=O)NC2=S)cc1	2.9	4.36*	1.3
O=C(/C=C/c1ccccc1)N1CCN(S(=O)(=O)c2ccc(F)cc2)CC1	3.4	-0.251	0.2
CCOc1ccc(C2=Nn3c(nnc3-c3ccccc3OC)SC2)cc1	18.9*	0.264	46.3
COc1ccc(N(C(=O)CNC(=O)c2cccs2)C(C(=O)NC2CCCC2)c2cccnc2)cc1 (centres undefined)	4.6	0.115	-0.4
CC(C)CNC(=O)[C@H](Cc1ccccc1)NC(=O)c1ccco1	2.3	3.2*	-5.8
CC(C)(C)C(=O)NC(=S)NNC(=O)c1ccc(-c2ccccc2)cc1	5.0	6.09*	-3.4
COc1ccccc1NS(=O)(=O)c1cc(NC(=O)c2ccc3c(c2)OCCO3)ccc1C	2.4	-0.788	-3.1
CCCCc1nc2sc3c(SCCN(C)C)ncnc3c2c2c1CCC2	.	.	4.2
Cc1cccc2cc(CNCc3ccccc3)c(Cl)nc12	2.0	-0.195	-1.6
Cc1cc([N+](=O)[O-])ccc1-c1ccc(C2Nc3ccccc3C(=O)N2O)o1 (centres undefined)	0.8	.	.
CCOc1ccc(C2CC(=O)c3c([nH]c(C(=O)OC)c3C)C2)cc1OC (centres undefined)	1.0	1.06	1.8
COc1ccc(NC(=S)N(CCCN2CCC(C)CC2)Cc2cccs2)cc1	4.2	-0.381	.
CCc1ccc(S(=O)(=O)/N=C2/C=C(Sc3ncn[nH]3)C(=O)c3ccccc32)cc1	2.0	-7.84*	-5.3
COC(=O)c1c(C)oc2ccc(N(C(=O)c3ccncc3)S(=O)(=O)c3ccccc3)cc12	1.7	.	0.5
CSc1nc(SCC(=O)NCc2ccco2)c2c3c(sc2n1)COC(C)(C)C3	34.7*	.	-0.8
COc1ccc(-c2cc(C(F)(F)F)nc(N)n2)cc1	1.2	.	2.5
Cc1cc(C(=O)Nc2ccccc2)oc(=O)c1	.	.	-2.2
Cc1ccc(-n2ncc3c(NNC(=O)c4cccs4)ncnc32)cc1	1.9	0.0926	.
O=C(Nc1ccc(Cl)cc1)/C(=C/c1ccc([N+](=O)[O-])cc1)c1nc2ccccc2s1	36.5*	0.0291	-2.7
COc1ccc(-c2nnc(Nc3nc4c(OC)cccc4s3)o2)cc1	2.9	.	-1.1
CN1CCN(c2oc(-c3ccco3)nc2S(=O)(=O)c2ccccc2)CC1	3.5	.	-8.3
O=C(O)/C=C/C(=O)NC1CCCCCCCCCCC1	.	.	1.4
SMILES	MT stabilizer	ROMK mod	bCat nuc transl
COc1ccc(C(=O)c2ccc(N(C)C)cc2)c(OC)c1	24.4	.	95.5*
CC(C)(C)C(=O)Nc1nnc(COc2ccc(Cl)cc2)s1	.	.	0.3
Cc1nn(Cc2ccc(Cl)cc2)c(C)c1NC(=O)C(c1ccccc1)c1ccccc1	2.2	.	0.4
O=S(=O)(c1cccc(-c2n[nH]c(=S)n2C2CCCC2)c1)N1CCOCC1	1.9	-0.125	-0.4
CCN(CC)S(=O)(=O)c1ccc(N2CCCCC2)c(C(=O)Nc2ccccc2N2CCOCC2)c1	1.5	-3.64*	0.1
CCc1nnc(NC(=O)CSc2nnc(-c3ccccc3O)n2-c2ccc(C)cc2)s1	38.4*	.	-1.3
C[n+]1nc(Nc2cccc(F)c2)sc1-c1ccc(C(=O)O)cc1	.	.	0.0
Nc1nc(CN2CCCCCC2)nc(Nc2ccccc2)n1	3.5	.	1.1
Cc1nn(-c2ccccc2)c(C)c1/C=N/NC(=O)c1cc(-c2cccs2)[nH]n1	8.9*	1.21	162.0*
Cc1c(-c2cccc(NC(=O)c3cccs3)c2)nc2ncccn12	4.9	.	-3.4
Cc1ccc(S(=O)(=O)Nc2ccc(-c3nc4ccc(C)cc4s3)cc2)cc1	0.9	.	7.1
O=C(COC(=O)c1cccc2ccccc12)NCC1CCCO1 (centres undefined)	3.4	-0.214	-1.7
CS(=O)(=O)N1N=C(c2ccccc2)CC1c1ccc2c(c1)OCO2 (centres undefined)	6.4	-0.763	0.4
CS(=O)(=O)c1[nH]nc(-c2ccccc2Cl)c1C#N	.	-0.0576	-0.1
COc1ccc(S(=O)(=O)N2c3cc(Cl)ccc3Oc3nc4ccccc4nc32)cc1	12.6	0.404	-0.9
O=C1c2ccccc2OC2(C=Cc3ccccc3O2)N1Cc1ccccc1 (centres undefined)	42.2*	0.185	48.4
COc1ccc(C)cc1N(CC(=O)Nc1ccc2c(c1)OCCO2)S(C)(=O)=O	3.0	-0.673	0.3
CC(C)(C)c1ccc(/C=N/OCC(=O)NCc2ccc(F)cc2)cc1	11.8*	0.29	.
NC1=NC[C@@H](Cc2ccc(O)cc2)N1CCc1cc(C(F)(F)F)cc(C(F)(F)F)c1	.	.	0.8
CC(/C=N/NC(=O)c1cc(C(C)(C)C)[nH]n1)=C\c1ccccc1	20.7	.	-0.8
COc1nc2c(C)cccc2cc1-c1noc(-c2ccncc2)n1	.	.	0.7
O=C(CN1CC[n+]2c(-c3cccs3)csc21)c1ccc(-c2ccccc2)cc1	2.8	-5.64*	8.6
Cc1ccc(C(=O)c2cc([N+](=O)[O-])ccc2N2CCOCC2)c(C)c1	6.5	.	134.7*
COc1cccc(-n2nc(-c3ccnn3-c3ccc(C)cc3)c(=O)n(C)c2=O)c1	1.8	-0.00179	.
COc1ccc(S(=O)(=O)N(CCc2ccccc2)CC(=O)NC(C)C)cc1	1.6	-0.0439	-1.9
SMILES	MT stabilizer	ROMK mod	bCat nuc transl
Cc1ccc2nc(SCC(=O)Nc3ccccc3N3CCOCC3)c(C#N)cc2c1	46.3*	.	-5.8
CCC(c1nnc(SCC(=O)Nc2cccnc2Cl)n1-c1ccccc1)N(C)C (centres undefined)	2.9	0.559	0.5
CC(C)c1nnc(SCC(=O)N2CCN(C(=O)c3ccco3)CC2)n1N	0.7	0.855	-3.0
Cn1cccc1/C=C1\SC(=Nc2ccccc2)NC1=O	.	.	85.6*
CCNC(=O)Cc1c(OC)ccc2cc(Br)ccc12	2.6	0.193	-2.3
CCOC(=O)N1CCN(c2cc3[nH]c(=S)[nH]c3cc2F)CC1	3.0	0.281	-0.6
COc1ccc(OC)c(Cc2nnc(CCC(=O)NCc3nc4ccccc4s3)o2)c1	1.4	-0.0693	-1.7
Cc1cc(C(=O)N/N=C/c2c(C)nn(-c3ccccc3)c2C)n[nH]1	.	.	-0.9
CCNC(=S)N1CCC(C(N)=O)CC1	.	0.0324	0.3
COc1ccc(N(C)C(=O)c2oc(=O)c3ccccc3c2-c2ccc(C)cc2)c(OC)c1	.	-0.747	2.3
Cc1cccc(Nc2nc(-c3c(C)nc4ccccn34)cs2)c1	21.3*	-0.564	38.2
CCNS(=O)(=O)c1ccc2c3c(cccc13)C(=O)N2	1.4	0.0865	.
O=C1OCCC1Sc1nnnn1-c1ccc(Cl)cc1 (centres undefined)	2.3	-0.0272	0.2
CC1=CC2=NC(=O)/C(=C\c3cccn3CCOc3cccc(C)c3)C(=N)N2O1	1.8	-0.33	2.6
COc1cc(NC(=O)COC(=O)CSc2cc(C)ccc2C)c(C)cc1[N+](=O)[O-]	3.9	.	-0.3
COc1ccccc1N(C)S(=O)(=O)c1ccc(C(=O)OCC(=O)N2CCC2)cc1	4.8	0.112	3.2
